Measured values: ChEMBL document CHEMBL1671867, “Novel polymyxin derivatives carrying only three positive charges are effective antibacterial agents” (Antimicrob Agents Chemother, 2008)
≈ marks a conversion by molar mass, not a printed value. Bridge positions count the residues as written; N and C are the ends. Square brackets hold non-standard residues; d marks the D form. Peptide text beside a SMILES is read from it. * marks the point of attachment. Decanoyl = CCCCCCCCCC(=O)*; Dab = NCC[C@H](N)C(=O)O

How the values were obtained:
Type in all cases: functional
[1] = system: Pseudomonas aeruginosa; test: (§1) Antibacterial activity against Pseudomonas aeruginosa ATCC 27853by Etest method in presence of […] NAB739
[2] = system: Pseudomonas aeruginosa; test: as §1; remark: listed apart in the source
[3] = system: Pseudomonas aeruginosa; test: Antibacterial activity against Pseudomonas aeruginosa ATCC 27853by Etest method
Outline: (§2)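 MICs of the antibiotic taken from E-strips on Mueller-Hinton agar, run both with and without peptide. […] Inoculum was prepared per the strip manufacturer, matching CLSI M2-A9.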

[4] = system: Acinetobacter baumannii; test: Antibacterial activity against Acinetobacter baumannii F264 by Etest method in presence of NAB739
[5] = system: Acinetobacter baumannii; test: Antibacterial activity against Acinetobacter baumannii F264 by Etest method in presence of 1 ug/ml NAB739
[6] = system: Acinetobacter baumannii; test: Antibacterial activity against Acinetobacter baumannii F264 by Etest method in presence of 0.5 ug/ml NAB739
[7] = system: Acinetobacter baumannii; test: (§3) Antibacterial activity against Acinetobacter baumannii F264 by Etest method in presence of […] NAB739
[8] = system: Acinetobacter baumannii; test: Antibacterial activity against Acinetobacter baumannii F264 by Etest method
Outline: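 E-strip MIC on Mueller-Hinton agar without added peptide; inoculum per manufacturer, matching CLSI M2-A9.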

[9] = system: Acinetobacter baumannii; test: as §3; remark: listed apart in the source
[10] = system: Acinetobacter baumannii; test: Antibacterial activity against Acinetobacter baumannii ATCC 19606 by Etest method in presence of NAB739
[11] = system: Acinetobacter baumannii; test: Antibacterial activity against Acinetobacter baumannii ATCC 19606 by Etest method in presence of 1 ug/ml NAB739
[12] = system: Acinetobacter baumannii; test: Antibacterial activity against Acinetobacter baumannii ATCC 19606 by Etest method in presence of 0.5 ug/ml NAB739
[13] = system: Acinetobacter baumannii; test: (§4) Antibacterial activity against Acinetobacter baumannii ATCC 19606 by Etest method in presence of […] NAB739
[14] = system: Acinetobacter baumannii; test: as §4; remark: listed apart in the source
[15] = system: Acinetobacter baumannii; test: Antibacterial activity against Acinetobacter baumannii ATCC 19606 by Etest method
[16] = system: Pseudomonas aeruginosa; test: Antibacterial activity against Pseudomonas aeruginosa ATCC 27853by Etest method in presence of 0.5 ug/ml NAB739; outline: as §2
[17] = system: Pseudomonas aeruginosa; test: Antibacterial activity against Pseudomonas aeruginosa ATCC 27853by Etest method in presence of 1 ug/ml NAB739; outline: as §2
[18] = system: Pseudomonas aeruginosa; test: Antibacterial activity against Pseudomonas aeruginosa ATCC 27853by Etest method in presence of 2 ug/ml NAB739
[19] = system: Escherichia coli; test: Antibacterial activity against Escherichia coli ATCC […] by CLSI M7-A7 agar dilution method
[20] = system: Escherichia coli; test: Antibacterial activity against Escherichia coli IH3080 assessed as growth inhibition at 10 ug after 18 hrs by […] in presence of 1 ug/ml rifampin
[21] = system: Escherichia coli; test: Antibacterial activity against Escherichia coli IH3080 assessed as growth inhibition at 10 ug after 18 hrs by […]
[22] = system: Candida albicans; test: Antibacterial activity against Candida albicans ATCC 28366 by CLSI M7-A7 agar dilution method
[23] = system: Staphylococcus aureus; test: Antibacterial activity against Staphylococcus aureus ATCC 25923 by CLSI M7-A7 agar dilution method
Outline: (§5)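 Agar dilution on Mueller-Hinton agar with test substance at 0.25 to 32 μg/ml in twofold steps. Spots of about 10^4 CFU applied with a multipoint inoculator.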

[24] = system: Escherichia coli; test: Antibacterial activity against Escherichia coli SC 9253 by CLSI M7-A7 agar dilution method; outline: as §5
[25] = system: Escherichia coli; test: Antibacterial activity against Escherichia coli SC 9252 by CLSI M7-A7 agar dilution method
[26] = system: Pseudomonas aeruginosa; test: Antibacterial activity against Pseudomonas aeruginosa ATCC 27853 by CLSI M7-A7 agar dilution method; outline: as §5
[27] = system: Acinetobacter baumannii; test: Antibacterial activity against Acinetobacter baumannii by CLSI M7-A7 agar dilution method
[28] = system: Serratia marcescens; test: Antibacterial activity against Serratia marcescens ATCC 8100 by CLSI M7-A7 agar dilution method; outline: as §5
[29] = system: Acinetobacter baumannii; test: Antibacterial activity against Acinetobacter baumannii ATCC 19606 by CLSI M7-A7 agar dilution method
[30] = system: Citrobacter freundii; test: Antibacterial activity against Citrobacter freundii ATCC 8090 by CLSI M7-A7 agar dilution method
[31] = system: Enterobacter cloacae; test: Antibacterial activity against Enterobacter cloacae by CLSI M7-A7 agar dilution method
[32] = system: Enterobacter cloacae; test: Antibacterial activity against Enterobacter cloacae CCUG52947 by CLSI M7-A7 agar dilution method
[33] = system: Enterobacter cloacae; test: Antibacterial activity against Enterobacter cloacae ATCC 23355 by CLSI M7-A7 agar dilution method
[34] = system: Klebsiella oxytoca; test: Antibacterial activity against Klebsiella oxytoca CCUG51683 by CLSI M7-A7 agar dilution method; outline: as §5
[35] = system: Klebsiella oxytoca; test: Antibacterial activity against Klebsiella oxytoca ATCC 13182 by CLSI M7-A7 agar dilution method; outline: as §5
[36] = system: Klebsiella pneumoniae; test: Antibacterial activity against Klebsiella pneumoniae by CLSI M7-A7 agar dilution method; outline: as §5
[37] = system: Escherichia coli; test: Antibacterial activity against Escherichia coli by CLSI M7-A7 agar dilution method; outline: as §5
[38] = system: Klebsiella pneumoniae; test: Antibacterial activity against Klebsiella pneumoniae CCUG45421 by CLSI M7-A7 agar dilution method; outline: as §5
[39] = system: Escherichia coli; test: Antibacterial activity against Escherichia coli IH3080 by CLSI M7-A7 agar dilution method

Row | Compound | MIC [1] [µg/mL] | MIC [2] [µg/mL] | MIC [3] [µg/mL] | fractional inhibitory concentration index (FICI) [4] | MIC [5] [µg/mL] | MIC [6] [µg/mL] | MIC [7] [µg/mL] | MIC [8] [µg/mL] | MIC [9] [µg/mL] | fractional inhibitory concentration index (FICI) [10] | MIC [11] [µg/mL] | MIC [12] [µg/mL] | MIC [13] [µg/mL] | MIC [14] [µg/mL] | MIC [15] [µg/mL] | MIC [16] [µg/mL] | MIC [17] [µg/mL] | MIC [18] [µg/mL] | MIC [19] [µg/mL] | inhibition zone (IZ) [20] [mm2] | other results
1 | CC(=O)O[C@H]1C[C@@]2(C)[C@@H](C[C@@H](O)[C@H]3[C@@]4(C)CC[C@@H](O)[C@@H](C)[C@@H]4CC[C@@]32C)/C1=C(\CCC=C(C)C)C(=O)O [FUSIDIC ACID] | > 256 | > 256 | > 256 | <=0.172 | 1 | 3 | 12 | > 256 | 32 | <=0.172 | 1 | 4 | 12 | 32 | > 256 | > 256 | > 256 | 192 |  |  | 
2 | CCCCCCCCCC(=O)N[C@H](C(=O)N[C@H](CO)C(=O)N[C@H]1CCNC(=O)[C@H]([C@@H](C)O)NC(=O)[C@H](CCN)NC(=O)[C@H](CCN)NC(=O)[C@H](CC(C)C)NC(=O)[C@@H](Cc2ccccc2)NC(=O)[C@H](CCN)NC1=O)[C@@H](C)O (Decanoyl-T[dS][Dab][Dab][dF]L[Dab][Dab]T; lactam 3-C) |  |  |  |  |  |  |  |  |  |  |  |  |  |  |  |  |  |  | 2 (≈ 1.81 µM) | 150 | inhibition zone (IZ) [21]: 130 mm2; MIC [22]: > 32 µg/mL; MIC [23]: > 32 µg/mL; MIC [24]: 16 µg/mL (≈ 14.5 µM); MIC [25]: 8 µg/mL (≈ 7.24 µM); MIC [26]: 4 µg/mL (≈ 3.62 µM); MIC [27]: 2 µg/mL (≈ 1.81 µM); MIC [28]: > 32 µg/mL; MIC [29]: 4 µg/mL (≈ 3.62 µM); MIC [30]: 2 µg/mL (≈ 1.81 µM); MIC [31]: 2 µg/mL (≈ 1.81 µM); MIC [32]: 2 µg/mL (≈ 1.81 µM); MIC [33]: 2 µg/mL (≈ 1.81 µM); MIC [34]: 2 µg/mL (≈ 1.81 µM); MIC [35]: 2 µg/mL (≈ 1.81 µM); MIC [36]: 2 µg/mL (≈ 1.81 µM); MIC [37]: 1 µg/mL (≈ 0.906 µM); MIC [38]: 4 µg/mL (≈ 3.62 µM); MIC [39]: 2 µg/mL (≈ 1.81 µM)
3 | CN[C@H](CC(C)C)C(=O)N[C@H]1C(=O)N[C@@H](CC(N)=O)C(=O)N[C@H]2C(=O)N[C@H]3C(=O)N[C@H](C(=O)N[C@H](C(=O)O)c4cc(O)cc(O)c4-c4cc3ccc4O)[C@H](O)c3ccc(c(Cl)c3)Oc3cc2cc(c3O[C@@H]2O[C@H](CO)[C@@H](O)[C@H](O)[C@H]2O[C@H]2C[C@](C)(N)[C@H](O)[C@H](C)O2)Oc2ccc(cc2Cl)[C@H]1O [VANCOMYCIN] | > 256 | > 256 | > 256 | <=0.188 | 1 | 3 | 16 | > 256 | 256 | <=0.156 | 1 | 3 | 8 | 64 | > 256 | > 256 | > 256 | > 256 |  |  | 
4 | POLYMYXIN B |  |  |  |  |  |  |  |  |  |  |  |  |  |  |  |  |  |  | 1 | 125 | inhibition zone (IZ) [21]: 120 mm2; MIC [22]: > 32 µg/mL; MIC [23]: > 32 µg/mL; MIC [24]: > 32 µg/mL; MIC [25]: > 32 µg/mL; MIC [26]: 1 µg/mL; MIC [27]: 0.5 µg/mL; MIC [28]: > 32 µg/mL; MIC [29]: 1 µg/mL; MIC [30]: 1 µg/mL; MIC [31]: 0.5 µg/mL; MIC [32]: 1 µg/mL; MIC [33]: 0.5 µg/mL; MIC [34]: 0.5 µg/mL; MIC [35]: 0.5 µg/mL; MIC [36]: 0.5 µg/mL; MIC [37]: 0.25 µg/mL; MIC [38]: 1 µg/mL; MIC [39]: 0.5 µg/mL
5 | C[C@@H](O)[C@H]1C(=O)N2C(C(=O)O)=C(S[C@@H]3CN[C@H](C(=O)N(C)C)C3)[C@H](C)[C@H]12 [MEROPENEM] | 0.25 | 0.25 | 0.25 (≈ 0.652 µM) | 0.281 | 0.38 | 1 | 6 | > 32 | 32 | 0.5 | 0.125 | 0.25 | 0.5 | 1 | 1 (≈ 2.61 µM) | 0.25 | 0.25 | 0.25 |  |  | 
